# Experiment: Toxicity liver stage against HepG2, at 10uM
# Type: cell-based
# Set-up: test concentration 10 uM, cell line HepG2-A16-CD81EGFP
# Details: human, HepG2-A16-CD81EGFP cells; read-out: INHIBITION
# Method in brief: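 Uninfected HepG2-A16-CD81EGFP cells, 3 × 10^3 per well, 1536-well, plated on prespotted compound at 10 μM final, parasite-free screening media added to match infected plates; puromycin 10 μM positive, DMSO 0.5% negative; run in parallel with 48 h PbLuc assay at 37 °C, 5% CO2; viability by CellTiter-Glo luminescence, normalized to controls.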
row,SMILES,cytotoxicity at 10 µM [%]
1,O=C(NS(=O)(=O)c1ccccc1)c1ccccc1F,11.4
2,CC[C@H]1CN2CC[C@H]1C[C@@H]2CNCc1cccc(C#N)c1,5.96
3,NC(=O)c1cccc2nc([C@H]3CCN(Cc4ccccc4F)C3)[nH]c12,20.8
4,Cc1nc(-c2ccc(S(=O)(=O)N3CCOCC3)cc2)co1,-9.52
5,O=C(N[C@H]1CCCC[C@@H]1O)c1ccc(-c2nc3ccccc3[nH]2)cc1,-1.43
6,CC(=O)c1cccc(NC(=O)C2CN(S(=O)(=O)C3CC3)C2)c1,3.62
7,COC(=O)c1sccc1S(=O)(=O)NCCC(O)c1ccco1 (stereo not given),-5.98
8,COc1ccc(CC(=O)Nc2c(C)nc(N3CCCC3)nc2C)cc1,2.05
9,COCCC(=O)N1C[C@H]2CN(Cc3cccc(C)c3)C(=O)[C@H]2C1,2.05
10,Cc1cccc(CN2C[C@@H]3CN(C(=O)C4CC=CC4)C[C@@H]3C2=O)n1,2
11,Cc1cccc(N2CC3(CCN(c4nncs4)C3)CC2=O)c1 (stereo not given),0.179
12,CN1CCN(C(=O)N2CCCC2)Cc2cccnc21,-3.66
13,Fc1cnc(N2CCCC3(CCN(c4ncccn4)C3)C2)nc1 (stereo not given),-113
14,Cc1nn(CCCNC(=O)C2CCN(S(C)(=O)=O)CC2)c(Cl)c1Cl,-11.3
15,CCn1nc(C)c(CN2CCNCC2)c1C,6.4
16,CC(C)c1cc(C(=O)N2CCN(c3ncc4c(n3)CCOC4)CC2)on1,1.57
17,Cc1ccnc(C2CN(Cc3cnn(-c4ccccc4C(=O)O)c3)C2)n1,6
18,O=C(c1cc(-n2cccn2)ccc1Cl)N1CCCC(N2CCCC2)C1 (stereo not given),1.86
19,CC(C)n1nccc1C(=O)N1CCC(c2nnsc2S(C)(=O)=O)CC1,-0.88
20,CNc1cc(C2CCCN2C(=O)CCc2cnn(C)c2C)ccn1 (stereo not given),5.98
21,O=C(CCn1c(C(F)F)cc2cccnc21)NC1CCCCC1,-27.9
22,CC(C)CNC(=O)C1(Cc2ccccc2-c2cccs2)CCNC1 (stereo not given),-31.2

row,SMILES,cytotoxicity at 10 µM [%]
1,Cc1cc(-c2cnc(N3CCNC(=O)C3)nc2-c2ccoc2C)on1,-25.5
2,CCC(=O)N1CCC1c1cc(NC2CCCC2)nc(C)n1 (stereo not given),-7.61
3,O=C(NC[C@]1(O)CN(Cc2ccccc2F)C[C@H]1O)c1cscn1,-12
4,CC(=O)N1CCCC1c1cccc(Cc2ccccc2F)n1 (stereo not given),-1.44
5,CC(C)CN1CCC(C(=O)NCCNC(=O)c2ccoc2)CC1,0.335
6,COC(=O)N1CCC(NC(=O)c2cc(S(N)(=O)=O)ccc2C)CC1,-1.22
7,CN(Cc1cccs1)C(=O)CN1C(=O)c2cc(Cl)c(Cl)cc2C1=O,-6.13
8,O=C(NCCc1cc(F)ccc1F)NCC(O)C1CC1 (stereo not given),-2.99
9,Cc1ccc(CNC(C)(C)c2noc(C(C)(C)C)n2)o1,-9.02
10,CCC(C)(CC(=O)OC)NCc1c(C)noc1C (stereo not given),-3.19
11,COc1ccccc1CC(C)CC(=O)N(C)Cc1cc(C)on1 (stereo not given),3.8
12,Cc1ccc(Cl)cc1NS(=O)(=O)c1cc(C(N)=O)n(C)c1,3.8
13,O=C1NCCCCC1NC(=O)C1(c2ccc3c(c2)OCCO3)CCCC1 (stereo not given),0.969
14,CCCC(C#N)NC(=O)CCCOc1cccc(C(C)=O)c1 (stereo not given),-46.2
15,COc1ccc2c(c1)NC(=O)C2OC(=O)CCc1ccc(F)cc1 (stereo not given),-4.71
16,O=C(NCCOc1ccc(Cl)cn1)Nc1nccs1,11.3
17,COC(=O)N1CCCC(NC(=O)NCc2cccc(C)n2)C1 (stereo not given),-8.62
18,O=C(NCC(O)COc1ccc(C(F)(F)F)cc1)Nc1nncs1 (stereo not given),-14.2
19,COCc1nc2cc(NCc3csc(C)n3)ccc2o1,0.873
20,CCn1cc(CNCC(c2ccc(C)s2)N2CCOCC2)cn1 (stereo not given),-8.65
21,N#Cc1cccnc1NCCNC(=O)N1CCSCC1,-1.22
22,Cc1nc(C)n(C2CCCN(C(=O)CCn3cncn3)C2)n1 (stereo not given),-4.24

row,SMILES,cytotoxicity at 10 µM [%]
1,Cn1cc(NC(=O)c2cccc(C(F)(F)F)c2)c(=O)n(C)c1=O,0.49
2,Cc1cc(N2CCOCC2)ccc1NC(C)c1nc(C(C)(C)C)no1 (stereo not given),-12.7
3,CCc1nnc2n1CC(CNCc1nnc(C(C)(C)C)o1)CC2 (stereo not given),3.18
4,O=C(NCCn1ccnc1)c1cc(Br)c[nH]1,-5.2
5,CC(C)(C#N)CCCS(=O)(=O)c1nccn1-c1cccc(F)c1,-1.12
6,COCC(=O)NC(c1ccc(Cl)cc1)c1noc(C)n1 (stereo not given),6.66
7,N#CCCN(Cc1ccccn1)C(=O)Nc1cccnc1,0.525
8,CC(NCCn1c(=O)oc2ccccc21)c1ccccn1 (stereo not given),-7.1
9,O=C(CCC(=O)c1ccccc1)NC1(C(=O)NCC2CC2)CCCC1,2.26
10,O=C(O)c1ccc(S(=O)(=O)Nc2ccccc2F)c(F)c1,5.51
11,CC(C)(C)C(=O)NCC(=O)NCCc1nc(C(F)(F)F)cs1,6.16
12,COCC1CC2(CCN(Cc3nc(C)cs3)CC2)CO1 (stereo not given),-111
13,O=C(c1ccc(F)c(F)c1)N1CCC[C@]2(C[C@@H](OCC3CC3)CO2)C1,-70.1
14,CC(C)NC(=O)C1CN(C(=O)Nc2ccc(F)cc2)CC12CCOCC2 (stereo not given),-80.9
15,Cc1noc(C)c1CN1CCO[C@H]2CN(Cc3cccnc3)C[C@H]21,-2.61
16,COCC(=O)N1CC[C@@H](N2CCOCC2)[C@@H]1Cc1ccccc1,-3.06
17,Cc1cccnc1NCCNC(=O)c1cnc(-c2cccs2)nc1O,4.62
18,CC[C@H](CO)NC(=O)c1coc(COc2cccc(F)c2F)n1,3.08
19,CN1CCC(N(C)C[C@H]2CC[C@@H](Cc3ccc4c(cnn4C)c3)O2)CC1,5.03
20,CCn1cncc1Cn1cccc(C(F)(F)F)c1=O,-20.7
21,Cc1cc(C(=O)N2CC(O)CO2)c2ccc(C)c(C)c2n1 (stereo not given),11.3
22,COCCN1CCCC(O)(CN2CCN(c3ccncc3C)CC2)C1=O (stereo not given),-6.45

row,SMILES,cytotoxicity at 10 µM [%]
1,Cc1ccc(-c2nc(CNS(=O)(=O)N(C)C)[nH]c2-c2ccccn2)cc1,-0.678
2,COc1ccc(CN(C)C(=O)c2nnc(CN(C)C)o2)cc1,-3.42
3,CCOC(=O)CNC(=O)N1CCOC(CCc2ccccc2)C1 (stereo not given),-4.41
4,Cc1ccsc1CN(CCN(C)C)C(=O)c1ccccc1C#N,-119
5,CCc1cc(-c2cc[nH]n2)nc(N2CCCC2)n1,0.255
6,Cc1ncsc1CN1CCn2nc(CCC(=O)N3CCCC3)cc2C1,-22.2
7,COC(=O)c1cccc(CN(C)C(C)c2ccccn2)c1 (stereo not given),5.85
8,CCC1CN(C(=O)c2ccccc2C(C)=O)CCN1C(C)C (stereo not given),0.684
9,CCSCC(C)NCc1nn(C)c2ccc(C)cc12 (stereo not given),1.71
10,COC(=O)[C@@H](NC(=O)c1coc(COc2cccc(F)c2F)n1)C(C)C,1.31
11,Cc1ncc(CNC2CC(=O)N(CCc3ccc(F)cc3)C2)n1C (stereo not given),-0.309
12,C[C@H](NC(=O)C1(N(C)Cc2ccccc2)Cc2ccccc2C1)C(N)=O,0.521
13,NC(=O)c1csc(N2C[C@@H](CN3CCCCC3)[C@@H](CO)C2)n1,-1.39
14,CCCOc1ccccc1NCC(=O)Nc1ccc(CC)cc1,6.37
15,N#Cc1ccc(NCc2cc3n(n2)CCCN(C(=O)C2CCC2)C3)nc1,-127
16,c1cc(-c2cn[nH]c2)ccc1CN1CCNCC1,0.866
17,c1ccc(CCCn2ccnc2-c2cn(C3CCNCC3)nn2)nc1,-1.86
18,Cc1ccccc1CN(CCO)Cc1ncc[nH]1,-3.97
19,COc1ccc(NC(=O)N2CCC3(CC2)NC(=O)CC3C(=O)O)c(C)c1 (stereo not given),-7.34
20,CCNC(=O)[C@@H]1C[C@@H](n2cc(CC3CCCCC3)nn2)CN1,5.42
21,COCc1cc(CNC(=O)c2cccc3c2OCC3)n[nH]1,8.97
22,COc1ccc(CNCC(O)c2cccc(O)c2)cc1Br (stereo not given),-3.86

row,SMILES,cytotoxicity at 10 µM [%]
1,Cc1cc(C)c(CNC(=O)CC2CCCO2)c(=O)[nH]1 (stereo not given),-10.7
2,Cc1nccc(C(=O)NC(CN2CCCC2=O)c2ccccc2)n1 (stereo not given),8.01
3,Cc1cc(CN2CCN(C(=O)NC(C)c3ccncc3)CC2)on1 (stereo not given),-5.66
4,CC(Cn1cccn1)NC(=O)Nc1nnc(C2CC2)s1 (stereo not given),-1.71
5,Cc1nc(C2CCCN(C(=O)c3ccc(Cn4cccn4)o3)C2)no1 (stereo not given),-6.38
6,Cc1nccc(-c2cccc(NCC(=O)N3CCc4sccc4C3)c2)n1,1.06
7,CCOc1ccc(Cl)c(C(=O)NCc2ccc(C(=O)NC)cc2)n1,-9.88
8,COCC(O)CN(C)C(=O)NC1CCN(Cc2ccccn2)CC1 (stereo not given),-0.0353
9,COc1ncccc1NC(=O)NCC1CCS(=O)(=O)C1 (stereo not given),-9.16
10,COCc1cccc(C(=O)N2CCCCC2c2nccs2)c1 (stereo not given),-2.06
11,Cc1ccc(OCCC(=O)N2CCN(c3cnccn3)CC2)cc1C,-12.2
12,Cc1ccc(CN2C[C@H](OCCN(C)C)[C@H]3COC[C@H]32)o1,1.6
13,Cc1ccc(CN2C[C@@H]3COC[C@H](C(=O)N4CCCCO4)[C@@H]3C2)o1,3.37
14,COCCN1CCCC2(CCC(=O)N2Cc2cccnc2)C1 (stereo not given),4.32
15,Cc1cccc(CN2C(=O)CC[C@@H]3[C@H]2CCN3C(=O)c2ccsc2)n1,-85.7
16,COCCN1CCC2(CC1)CN(C(=O)Cc1cccnc1)CCO2,-9.43
17,O=C(c1ccc[nH]1)N1CCc2c(COCC3CC3)cncc2C1,5.71
18,CCOCC(=O)N1CCOCC2(CCN(c3ncccn3)C2)C1 (stereo not given),-2.22
19,Cn1cc(CN2CCC3(CC2)NC(=O)CC3c2ccncc2)cn1 (stereo not given),-2.1
20,Cn1cccc1C(=O)N1C[C@H]2CN(Cc3cccs3)C[C@H]2C1,2.02
21,CC(C)c1nn(C)cc1CNCc1cccnc1N(C)C,-1.96
22,Cc1cccc(CN2C(=O)C[C@H]3[C@@H]2CCN3Cc2nccs2)n1,-2.92
